Data: ChEMBL document CHEMBL1157419, “Bioactive isocoumarins isolated from the endophytic fungus Microdochium bolleyi” (2008)

How the values were obtained:
[1] = test system: Escherichia coli; experiment: Antimicrobial activity against Escherichia coli by agar diffusion method; type: functional
How it was run: (§1)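 Test substance dissolved in acetone at 1 mg/mL, and 50 µL (50 µg) applied to a sterile 9 mm filter disk. Disk placed on NB agar, then sprayed with a suspension of the test bacterium (E. coli Gram-negative; B. megaterium Gram-positive). Acetone run as a solvent control.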

[2] = test system: Priestia megaterium; experiment: Antimicrobial activity against Bacillus megaterium by agar diffusion method; type: functional; how it was run: as §1
[3] = test system: Microbotryum violaceum; experiment: Antimicrobial activity against Microbotryum violaceum by agar diffusion method; type: functional
How it was run: (§2)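 Test substance dissolved in acetone at 1 mg/mL, and 50 µL (50 µg) pipetted onto a sterile 9 mm filter disk. Disk laid on MPY agar, then sprayed with a suspension of the fungus M. violaceum or the alga C. fusca. Acetone tested as a solvent control.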

[4] = test system: [Chlorella] fusca; experiment: Antimicrobial activity against Chlorella fusca by agar diffusion method; type: functional, Scenedesmus fuscus; how it was run: as §2

Molecule | inhibition zone (IZ) [1] [mm] | inhibition zone (IZ) [2] [mm] | inhibition zone (IZ) [3] [mm] | inhibition zone (IZ) [4] [mm] | inhibition zone (IZ) ([4]; Scenedesmus fuscus) [mm]
CCC[C@@H](O)C[C@H]1OC(=O)c2c(cc(OC)c(OC)c2O)[C@H]1O | 10 | 7 | 9 | 10 | –
CN(C)[C@@H]1C(O)=C(C(N)=O)C(=O)[C@@]2(O)C(O)=C3C(=O)c4c(O)cccc4[C@@](C)(O)[C@H]3C[C@@H]12 [TETRACYCLINE] | 18 | 18 | 10 | 0 | –
C[C@@H]1C[C@@H]([C@H](O)CC2CC(=O)NC(=O)C2)C(=O)[C@@H](C)C1 [CYCLOHEXIMIDE] | 0 | 0 | 35 | 50 | –
NYSTATIN | 0 | 0 | 0 | – | 20
COc1cc2c(c(O)c1OC)C(=O)O[C@@H]1C[C@H](C[C@@H](C)O)O[C@H]21 | 0 | 0 | 7 | 6 | –
CCC[C@H]1C[C@H]2OC(=O)c3c(cc(OC)c(OC)c3O)[C@H]2O1 [MONOCERIN] | 10 | 6 | 23 | 8 | –
COc1cc2c(c(O)c1OC)C(=O)O[C@@H]1C[C@H](C[C@H](C)O)O[C@H]21 | 8 | 6 | 9 | 10 | –
